Entries after “also recorded” stand apart in the source; their conditions may differ. Like-named read-outs stand apart in the source and are kept apart here.
Tests used:
[1] = biological target: T1, SHP1 (Homo sapiens, UniProt P29350); assay: PTP selectivity panel; assay type: biochemical
T1 sequence (P29350 244-515 limits assumed): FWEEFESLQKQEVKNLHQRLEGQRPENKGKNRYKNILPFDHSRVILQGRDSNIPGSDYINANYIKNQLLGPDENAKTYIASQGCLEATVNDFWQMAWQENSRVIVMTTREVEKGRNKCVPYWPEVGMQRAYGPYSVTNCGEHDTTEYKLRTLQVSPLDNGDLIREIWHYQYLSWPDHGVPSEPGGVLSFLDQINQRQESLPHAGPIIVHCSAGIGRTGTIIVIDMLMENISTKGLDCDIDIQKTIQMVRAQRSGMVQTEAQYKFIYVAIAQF
Procedure, shortened: (§1)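 Recombinant catalytic domains in pH 7.0 buffer (50 mmol/L MOPS, 100 mmol/L NaCl, 1 mmol/L EDTA, 1 mmol/L DTT, 1 mg/mL BSA). Enzyme preincubated with test compound 5 min at 37 °C. Then pNPP (100 mmol/L stock) added, 10 min at 37 °C. Stopped with NaHCO3; p-nitrophenol read at 405 nm. IC50 by fitting concentration–inhibition curves; triplicate points.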

[2] = test system: C2C12 cells; assay: MTT cytotoxicity assay; assay type: cell-based; conditions: 24 hours
Procedure, shortened: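 C2C12 cells were grown in DMEM with 10% FBS at 37 °C, 5% CO2, seeded in 96-well plates and exposed to test compound for 24 h. MTT (5 mg/mL stock) was added for 4 h at 37 °C. Formazan was dissolved in DMSO and read at 490 nm. Viability is relative to untreated control (100%). Six wells per treatment; three independent experiments.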

[3] = biological target: T2, HePTP (Homo sapiens, UniProt P35236); assay: PTP selectivity panel; assay type: biochemical
T2 sequence (P35236 97-350 limits assumed): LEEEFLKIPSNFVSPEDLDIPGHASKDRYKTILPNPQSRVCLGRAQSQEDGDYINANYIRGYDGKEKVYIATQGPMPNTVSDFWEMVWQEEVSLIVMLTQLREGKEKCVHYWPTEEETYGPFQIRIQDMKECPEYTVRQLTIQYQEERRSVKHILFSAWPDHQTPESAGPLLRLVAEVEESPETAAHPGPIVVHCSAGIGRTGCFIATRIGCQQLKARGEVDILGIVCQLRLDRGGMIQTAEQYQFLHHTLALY
Procedure, shortened: as §1

[4] = test system: T2DM mice; assay type: in vivo; conditions: for Serum TC / Serum TG / Body weight / Effect on serum TC and TG: T2DM mice; for Serum TC / Serum TG: 200 mg/kg oral once per day, mean ± SD (n=8–10); for Body weight: 200 mg/kg oral once a day for 8 weeks; for Effect on serum TC and TG: 200 mg/kg oral, 8 weeks
Procedure, shortened: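 Male Kunming mice (8 weeks, 18–22 g) fed high-fat diet (20% sucrose, 10% lard, 2.5% cholesterol, 1% sodium cholate, 66.5% chow) for 4 weeks. After an 8 h fast, STZ 35 mg/kg i.p. in citrate-buffered saline pH 4.4, daily for 1 week. Test compound by oral gavage daily for 8 weeks, DMSO stock diluted in 0.9% saline; saline vehicle. Weekly 8-h-fasted tail-vein glucose (glucometer) and body weight; serum TG/TC by kits.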

[5] = test system: insulin signaling (IRβ, AKT, ERK1/2, phosphotyrosine) in adipose tissue, skeletal muscle, and liver; assay: Western blot of insulin signaling in tissues of T2DM mice; assay type: in vivo; conditions: 200 mg/kg, 8 weeks
Procedure, shortened: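 After 8 weeks of dosing, subcutaneous adipose, skeletal muscle and liver were snap-frozen and homogenised in SDS sample buffer lacking bromophenol blue, then spun 12,000 × g, 20 min, 4 °C. 20 µg protein run on 8–10% SDS-PAGE. Membranes blocked 2 h in 3% BSA/TBST; primaries overnight at 4 °C, HRP secondaries 2 h. ECL and densitometry; phospho normalised to total, normal mice = 100%; n=3.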

[6] = biological target: T3, SHP2 (Homo sapiens, UniProt Q06124); assay: PTP selectivity panel; assay type: biochemical
T3 sequence (Q06124 247-517 limits assumed): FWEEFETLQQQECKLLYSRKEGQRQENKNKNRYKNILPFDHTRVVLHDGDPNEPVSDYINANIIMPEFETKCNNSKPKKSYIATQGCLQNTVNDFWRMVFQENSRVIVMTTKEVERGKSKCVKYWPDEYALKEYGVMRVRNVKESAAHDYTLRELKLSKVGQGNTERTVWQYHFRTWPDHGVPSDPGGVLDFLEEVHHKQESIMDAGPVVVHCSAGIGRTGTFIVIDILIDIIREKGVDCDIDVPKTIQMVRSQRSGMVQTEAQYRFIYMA
Procedure, shortened: as §1

[7] = test system: L6 myotubes; conditions: ref Choi et al [19]; cited from earlier work
[8] = test system: insulin signaling (IRβ, AKT, ERK1/2, GLUT4, phosphotyrosine) in C2C12 myotubes; assay: Western blot of insulin signaling in insulin-stimulated C2C12 myotubes; assay type: cell-based
Procedure, shortened: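 C2C12 myoblasts at 75% confluence were differentiated in DMEM with 2% horse serum for 4–6 days. Myotubes were pretreated 1 h with test compound (in DMSO), then given 10 nM insulin for 10 min. Whole-cell lysates and plasma-membrane fractions were blotted (10% SDS-PAGE) for phospho/total IRβ, AKT, ERK1/2, GLUT4, phosphotyrosine and actin; ECL detection. Phospho normalised to total, expressed as fold of insulin alone; n=3.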

[9] = biological target: T4, TCPTP (Homo sapiens, UniProt P17706); assay: PTP selectivity panel; assay type: biochemical
T4 sequence (P17706 5-275 limits assumed): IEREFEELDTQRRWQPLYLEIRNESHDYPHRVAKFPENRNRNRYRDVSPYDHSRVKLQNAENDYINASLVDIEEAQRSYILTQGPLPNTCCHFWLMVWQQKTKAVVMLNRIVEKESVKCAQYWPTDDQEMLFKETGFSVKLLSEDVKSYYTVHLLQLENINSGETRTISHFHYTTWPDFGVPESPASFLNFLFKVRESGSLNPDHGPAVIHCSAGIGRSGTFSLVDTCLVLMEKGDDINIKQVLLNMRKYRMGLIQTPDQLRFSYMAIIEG
Procedure, shortened: as §1

[10] = test system: PTP1B−/− mice; assay: Honokiol treatment of PTP1B gene knockout mice; assay type: in vivo; conditions: pre-experiments, Figure S2
[11] = biological target: T5, PTP1B (Homo sapiens, UniProt P18031); assay: PTP1B inhibition measurement; assay type: biochemical
T5 sequence (P18031 3-277 limits assumed): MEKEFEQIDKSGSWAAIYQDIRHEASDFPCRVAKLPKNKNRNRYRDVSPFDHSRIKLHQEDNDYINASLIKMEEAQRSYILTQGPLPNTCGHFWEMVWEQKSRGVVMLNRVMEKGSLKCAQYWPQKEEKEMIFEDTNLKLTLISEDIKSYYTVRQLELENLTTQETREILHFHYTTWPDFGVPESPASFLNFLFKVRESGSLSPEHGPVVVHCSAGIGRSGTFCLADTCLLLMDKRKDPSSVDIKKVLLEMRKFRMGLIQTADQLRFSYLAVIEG
Procedure, shortened: as §1

[12] = test system: PPAR-γ; conditions: in vitro; ref Atanasov et al [18]; cited from earlier work
[13] = test system: murine and human adipocytes; conditions: ref Alonso-Castroa et al [20]; cited from earlier work
[14] = honokiol 0 to 30 µM 1 hour, then 10 nM insulin 10 minutes

C=CCc1ccc(O)c(-c2ccc(O)c(CC=C)c2)c1 [Honokiol]
IC50 [1]: 763.2 ± 5.49 µM | Selectivity on PTP1B over SHP1 ([1]; from IC50 values): ~ 12 fold | Maximum concentration without cytotoxicity [2]: 40 µM | IC50 [3]: 890 ± 9.46 µM | Selectivity on PTP1B over HePTP ([3]; from IC50 values): ~ 14 fold | Serum TC ([4]; 0 week): 3.62 ± 0.15 mmol/L | Serum TG ([4]; 0 week): 0.51 ± 0.03 mmol/L | Serum TC ([4]; 8 week): 3.67 ± 0.16 mmol/L | Serum TG ([4]; 8 week): 0.48 ± 0.03 mmol/L | Body weight [4]: decreased at early treatment and then gradually increased | Effect on serum TC and TG [4]: does not affect TC and TG | Macroscopic organ toxicity ([4]; brain, heart, kidneys, liver, spleen, stomach, large and small intestine, and lungs): no macroscopic toxicity | Dose with the most significant hypoglycemic effects (pre-experiments) ([4]; series 10, 50, 100, 150, 200, 250, and 300 mg/kg, data not shown): 200 mg/kg | Serine phosphorylation of AKT in adipose tissue, skeletal muscle, and liver [5]: enhanced | Tyrosine phosphorylation of ERK in adipose tissue, skeletal muscle, and liver [5]: enhanced | IC50 [6]: 785.5 ± 6.83 µM | Selectivity on PTP1B over SHP2 ([6]; from IC50 values): ~ 12 fold | Glucose uptake [7]: stimulates glucose uptake | Tyrosine phosphorylations of cellular proteins [8]: enhanced | Insulin-induced GLUT4 level in the plasma membrane fraction ([8]; GLUT4 in whole cell lysates not altered): dose-dependently increased | Insulin-stimulated tyrosine phosphorylation of ERK [8, 14]: enhances | Insulin-stimulated tyrosine phosphorylation of IRβ [8, 14]: largely enhanced | Serine phosphorylation of AKT [8, 14]: enhances | IC50 [9]: 604.4 ± 4.89 µM | Selectivity on PTP1B over TCPTP ([9]; from IC50 values): approximately ninefold | Blood glucose in PTP1B−/− mice [10]: cannot affect; also recorded: No hypoglycemic potency | Body weight in PTP1B−/− mice [10]: No potency of honokiol on the amelioration of body weight | Ki [11]: 6.67 µM | Inhibition type on PTP1B ([11]; Lineweaver–Burk plot, 1/v versus 1/[pNPP]): reversible competitive inhibitory activity; also recorded: competing with the substrate for the enzyme active site | PPAR-γ activation [12]: novel nonadipogenic partial PPAR-γ activator | Glucose uptake [13]: stimulates glucose uptake

CN(C)C(=N)N=C(N)N [Metformin, reference compound]
Serum TC ([4]; 0 week): 3.70 ± 0.31 mmol/L | Serum TG ([4]; 0 week): 0.54 ± 0.02 mmol/L | Serum TC ([4]; 8 week): 3.57 ± 0.11 mmol/L | Serum TG ([4]; 8 week): 0.49 ± 0.04 mmol/L | Body weight [4]: stable body weight | Effect on serum TC and TG [4]: no significant difference
